We go through 1 compound from ChEMBL document CHEMBL3872233, “Topical Treatment of Leishmania tropica Infection Using (-)-α-Bisabolol Ointment in a Hamster Model: Effectiveness and Safety Assessment” (J Nat Prod, 2016).

Data set [1] deals with Leishmania tropica. The data set can be described thus: Antileishmanial activity against Leishmania tropica MHOM/MA/1988/LEM1314 promastigotes infected in Syrian hamster assessed as reduction in parasite load in spleen at 5 % administered once daily tropically on footpad for 3 weeks starting at week 7 post infection measured 1 week post last dose by qPCR analysis relative to control. The class given is functional. The method in brief: (§1)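 Hamsters were infected in the footpad and treated daily for 21 days from week 7 post-infection, n = 10/group, and sacrificed 1 week after the last dose. Footpad skin, liver and spleen DNA was assayed by L. tropica-specific TaqMan qPCR (chromosome 29 target), in triplicate with 50 ng DNA per 25 μL reaction. Load was interpolated from Ct on a calibration curve of promastigote DNA, relative to base-ointment controls.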
Background: Real-time PCR tracks product formation cycle by cycle.

Data set [2] deals with Leishmania tropica. The data set can be described thus: Antileishmanial activity against Leishmania tropica MHOM/MA/1988/LEM1314 promastigotes infected in Syrian hamster assessed as reduction in parasite load in spleen at […] administered once daily through oral gavage for 3 weeks starting at week 7 post infection measured 1 week post last dose by qPCR analysis relative to control. The class given is functional. The method in brief:
as §1

In data set [3] the test system is Leishmania tropica. Briefly: Antileishmanial activity against Leishmania tropica MHOM/MA/1988/LEM1314 promastigotes infected in Syrian hamster assessed as reduction in parasite load in liver at […] administered once daily through oral gavage for 3 weeks starting at week 7 post infection measured 1 week post last dose by qPCR analysis relative to control. The class given is functional, tissue-based. The method in brief:
as §1

Data set [4] concerns Syrian golden hamster. Briefly: Toxicity in Syrian hamster infected with Leishmania tropica MHOM/MA/1988/LEM1314 promastigotes assessed as mean serum ALT levels at 5 % administered tropically on footpad for 3 weeks starting at week 7 post infection measured 1 week post last dose (reference value: 81.6 +/- 4.9 U/L). The class given is organism-based, Mesocricetus auratus. As to conditions: in vivo, topical_or_ocular, 168 h.

In data set [5] the test system is Syrian golden hamster. The data set can be described thus: Toxicity in Syrian hamster infected with Leishmania tropica MHOM/MA/1988/LEM1314 promastigotes assessed as mean serum ALT levels at 1 % administered tropically on footpad for 3 weeks starting at week 7 post infection measured 1 week post last dose (reference value: 81.6 +/- 4.9 U/L). The class given is organism-based, Mesocricetus auratus. As to conditions: in vivo, topical_or_ocular, 168 h.

The test system of data set [6] is Syrian golden hamster. Briefly: Toxicity in Syrian hamster infected with Leishmania tropica MHOM/MA/1988/LEM1314 promastigotes assessed as liver weight at 5 % administered tropically on footpad for 3 weeks starting at week 7 post infection measured 1 week post last dose (reference value: 3.3 +/- 0.2 g). The class given is organism-based, Mesocricetus auratus. As to conditions: in vivo, topical_or_ocular, 168 h. The method in brief:
(§2)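 Infected hamsters were treated daily for 21 days from week 7 post-infection (ointment 1–5%, 200 mg/kg gavage, or intralesional meglumine antimoniate 2 mg SbV/kg). Clinical signs and body weight were monitored during treatment and a 7-day follow-up. After sacrifice, liver and spleen were weighed and serum ALP, ALT, creatinine, urea and AST were measured with kits, compared with untreated infected animals.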

For data set [7], the system named is Syrian golden hamster. Briefly: Toxicity in Syrian hamster infected with Leishmania tropica MHOM/MA/1988/LEM1314 promastigotes assessed as pain at 200 mg/kg administered through oral gavage for 3 weeks starting at week 7 post infection measured during compound dosing or measured 1 week post last dose. The class given is organism-based, Mesocricetus auratus. As to conditions: in vivo, 168 h. The method in brief:
(§3)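 Infected hamsters (footpad, 3 × 10^7 promastigotes) were gavaged daily for 21 days from week 7 post-infection at 200 mg/kg in olive oil, n=10.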

In data set [8] the test system is Syrian golden hamster. The data set can be described thus: Toxicity in Syrian hamster infected with Leishmania tropica MHOM/MA/1988/LEM1314 promastigotes assessed as mean serum creatinine levels at 200 mg/kg administered through oral gavage for 3 weeks starting at week 7 post infection measured 1 week post last dose (reference value: 0.19 mg/dl). The class given is organism-based, Mesocricetus auratus. As to conditions: in vivo, 168 h.

In data set [9] the test system is Syrian golden hamster. Briefly: Toxicity in Syrian hamster assessed as redness at 500 mg/kg, po or 5 % administered tropically on footpad for 28 days. Format: organism-based, Mesocricetus auratus. As to conditions: in vivo, 672 h.
In data set [10] the test system is Leishmania tropica. The data set can be described thus: Antileishmanial activity against Leishmania tropica MHOM/MA/1988/LEM1314 promastigotes infected in Syrian hamster assessed as reduction in parasite load in liver at 5 % administered once daily tropically on footpad for 3 weeks starting at week 7 post infection measured 1 week post last dose by qPCR analysis relative to control. Format: functional, tissue-based. The method in brief:
as §1

The subject of data set [11] is Syrian golden hamster. The data set can be described thus: Toxicity in Syrian hamster infected with Leishmania tropica MHOM/MA/1988/LEM1314 promastigotes assessed as mean serum ALP levels at 2.5 % administered tropically on footpad for 3 weeks starting at week 7 post infection measured 1 week post last dose (reference value: 14.4 +/- 0.9 U/L). The class given is organism-based, Mesocricetus auratus. As to conditions: in vivo, topical_or_ocular, 168 h.

The test system of data set [12] is Syrian golden hamster. The data set can be described thus: Toxicity in Syrian hamster infected with Leishmania tropica MHOM/MA/1988/LEM1314 promastigotes assessed as redness at 200 mg/kg administered through oral gavage for 3 weeks starting at week 7 post infection measured during compound dosing or measured 1 week post last dose. Format: organism-based, Mesocricetus auratus. As to conditions: in vivo, 168 h. The method in brief: as §3

Data set [13] concerns Syrian golden hamster. Briefly: Toxicity in Syrian hamster assessed as mean serum creatinine levels at 5 % administered tropically on footpad for 28 days (reference value: 0.21 +/- 0.2 mg/dl). The class given is organism-based, Mesocricetus auratus. As to conditions: in vivo, topical_or_ocular, 672 h.
In data set [14] the test system is Syrian golden hamster. The data set can be described thus: Toxicity in Syrian hamster assessed as urea levels at 5 % administered tropically on footpad for 28 days (reference value: 33.2 +/- 2.8 mg/dl). The class given is organism-based, Mesocricetus auratus. As to conditions: in vivo, topical_or_ocular, 672 h.
In data set [15] the test system is Syrian golden hamster. Briefly: Toxicity in Syrian hamster infected with Leishmania tropica MHOM/MA/1988/LEM1314 promastigotes assessed as footpad edema at 200 mg/kg administered through oral gavage for 3 weeks starting at week 7 post infection measured during compound dosing or measured 1 week post last dose. Format: organism-based, Mesocricetus auratus. As to conditions: in vivo, 168 h. The method in brief:
as §2

Data set [16] concerns Leishmania tropica. Briefly: Antileishmanial activity against Leishmania tropica MHOM/MA/1988/LEM1314 promastigotes infected in Syrian hamster assessed as reduction in parasite load in spleen at 2 mg/kg administered intralesionally once daily on footpad for 3 weeks starting at week 7 post infection measured 1 week post last dose by qPCR analysis relative to control. Format: functional, organism-based. The method in brief: as §1

Data set [17] concerns Syrian golden hamster. The data set can be described thus: Toxicity in Syrian hamster infected with Leishmania tropica MHOM/MA/1988/LEM1314 promastigotes assessed as stress at 200 mg/kg administered through oral gavage for 3 weeks starting at week 7 post infection measured during compound dosing or measured 1 week post last dose. The class given is organism-based, Mesocricetus auratus. As to conditions: in vivo, 168 h. The method in brief: as §3

In data set [18] the test system is Leishmania tropica. Briefly: Antileishmanial activity against Leishmania tropica MHOM/MA/1988/LEM1314 promastigotes infected in Syrian hamster assessed as reduction in parasite load in spleen at 1 % administered once daily tropically on footpad for 3 weeks starting at week 7 post infection measured 1 week post last dose by qPCR analysis relative to control. The class given is functional. The method in brief:
as §1

Data set [19] relates to Syrian golden hamster. Briefly: Toxicity in Syrian hamster infected with Leishmania tropica MHOM/MA/1988/LEM1314 promastigotes assessed as change in body weight at 200 mg/kg administered through oral gavage for 3 weeks starting at week 7 post infection measured during compound dosing or measured 1 week post last dose. As to conditions: in vivo, 168 h. Format: organism-based, Mesocricetus auratus. The method in brief: as §2

Data set [20] deals with Syrian golden hamster. The data set can be described thus: Toxicity in Syrian hamster infected with Leishmania tropica MHOM/MA/1988/LEM1314 promastigotes assessed as mean serum AST levels at 5 % administered tropically on footpad for 3 weeks starting at week 7 post infection measured 1 week post last dose (reference value: 77.1 +/- 0.9 U/L). As to conditions: in vivo, topical_or_ocular, 168 h. The class given is organism-based, Mesocricetus auratus.

In data set [21] the test system is Syrian golden hamster. Briefly: Toxicity in Syrian hamster assessed as mean serum creatinine levels at 500 mg/kg administered through oral gavage for 28 days (reference value: 0.21 +/- 0.2 mg/dl). Format: organism-based, Mesocricetus auratus. As to conditions: in vivo, 672 h.
The test system of data set [22] is Syrian golden hamster. Briefly: Toxicity in Syrian hamster infected with Leishmania tropica MHOM/MA/1988/LEM1314 promastigotes assessed as mean serum ALP levels at 200 mg/kg administered through oral gavage for 3 weeks starting at week 7 post infection measured 1 week post last dose (reference value: 14.4 +/- 0.9 U/L). Format: organism-based, Mesocricetus auratus. As to conditions: in vivo, 168 h.

The source made the active and inactive calls. The calls are words filed in the database; no cut-off is given here.

`CC(C)=CCC[C@](C)(O)[C@@H]1CC=C(C)CC1` [LEVOMENOL]: the outcome with Leishmania tropica [1], with Leishmania tropica [2], in the data set with Leishmania tropica [3], in the data set with Leishmania tropica [10], with Leishmania tropica [16] and in the data set with Leishmania tropica [18] was Active. Moreover, the Activity is 81.8 U/L in the data set on Syrian golden hamster [4]; 81.9 U/L in the data set on Syrian golden hamster [5]; 3.2 g with Syrian golden hamster [6]; “Non-Toxic” in the data set on Syrian golden hamster [7]; 0.2 mg/dL in the data set with Syrian golden hamster [8]; “Non-Toxic” in the data set on Syrian golden hamster [9]. Further, the Activity with Syrian golden hamster [11] is 13.3 U/L; in the data set on Syrian golden hamster [12], “Non-Toxic”; with Syrian golden hamster [13], 0.19 mg/dL; in the data set on Syrian golden hamster [14], 33.9 mg/dL; in the data set with Syrian golden hamster [15] it was “Non-Toxic”; in the data set on Syrian golden hamster [17] it was “Non-Toxic”. Further, the Activity entry in the data set on Syrian golden hamster [19] was “Non-Toxic”; in the data set with Syrian golden hamster [20], 73 U/L; in the data set on Syrian golden hamster [21], 0.19 mg/dL; with Syrian golden hamster [22] it was 12.9 U/L.
